Test results as given in ChEMBL document CHEMBL1158114, “Acetylated flavanone glycosides from the rhizomes of Cyclosorus acuminatus” (2006).
≈ marks a conversion by molar mass, not a printed value.

Experiments:
Format in all cases: functional
Streptococcus pneumoniae = assay: Antibacterial activity against Streptococcus pneumoniae ATCC 49619
Outline: (§1)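 Twofold serial dilution method; reference laboratory ATCC strains used as test organisms: S. aureus 25923, E. coli 25922, S. pneumoniae 49619, H. influenzae 49247.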

Haemophilus influenzae = assay: Antibacterial activity against Haemophilus influenzae ATCC 49247; outline: as §1
Escherichia coli = assay: Antibacterial activity against Escherichia coli ATCC 25922; outline: as §1
Staphylococcus aureus = assay: Antibacterial activity against Staphylococcus aureus ATCC 25923; outline: as §1

| Compound | MIC (Streptococcus pneumoniae) | MIC (Haemophilus influenzae) | MIC (Escherichia coli) | MIC (Staphylococcus aureus) |
| --- | --- | --- | --- | --- |
| CC(=O)OC[C@H]1O[C@@H](O[C@@H]2[C@@H](O)[C@H](C)O[C@@H](Oc3ccc(O)cc3[C@@H]3CC(=O)c4c(O)cc(O)cc4O3)[C@@H]2OC(C)=O)[C@H](OC(C)=O)[C@@H](O)[C@@H]1O | 32 µg/mL (≈ 44.3 µM) | 32 µg/mL (≈ 44.3 µM) | 64 µg/mL (≈ 88.6 µM) | 128 µg/mL (≈ 177 µM) |
| CC(=O)OC[C@H]1O[C@@H](O[C@@H]2[C@@H](O)[C@H](C)O[C@@H](Oc3ccc(O)cc3[C@@H]3CC(=O)c4c(O)cc(O)cc4O3)[C@@H]2OC(C)=O)[C@H](O)[C@@H](OC(C)=O)[C@@H]1OC(C)=O | 32 µg/mL (≈ 41.8 µM) | 32 µg/mL (≈ 41.8 µM) | 64 µg/mL (≈ 83.7 µM) | 128 µg/mL (≈ 167 µM) |
| CC[C@H]1OC(=O)[C@H](C)[C@@H](O[C@H]2C[C@@](C)(OC)[C@@H](O)[C@H](C)O2)[C@H](C)[C@@H](O[C@@H]2O[C@H](C)C[C@H](N(C)C)[C@H]2O)[C@](C)(O)C[C@@H](C)CN(C)[C@H](C)[C@@H](O)[C@]1(C)O [AZITHROMYCIN] | 4 µg/mL (≈ 5.34 µM) | 8 µg/mL (≈ 10.7 µM) | 0.5 µg/mL (≈ 0.668 µM) | 0.5 µg/mL (≈ 0.668 µM) |
| CC[C@H]1OC(=O)[C@H](C)[C@@H](O[C@H]2C[C@@](C)(OC)[C@@H](O)[C@H](C)O2)[C@H](C)[C@@H](O[C@@H]2O[C@H](C)C[C@H](N(C)C)[C@H]2O)[C@](C)(O)C[C@@H](C)C(=O)[C@H](C)[C@@H](O)[C@]1(C)O [ERYTHROMYCIN] | 64 µg/mL (≈ 87.2 µM) | 64 µg/mL (≈ 87.2 µM) | 0.25 µg/mL (≈ 0.341 µM) | 0.25 µg/mL (≈ 0.341 µM) |

Continued, values first:

| MIC (Streptococcus pneumoniae) | MIC (Haemophilus influenzae) | MIC (Escherichia coli) | MIC (Staphylococcus aureus) | Compound |
| --- | --- | --- | --- | --- |
| 32 µg/mL (≈ 44.3 µM) | 32 µg/mL (≈ 44.3 µM) | 64 µg/mL (≈ 88.6 µM) | 128 µg/mL (≈ 177 µM) | CC(=O)OC[C@H]1O[C@@H](O[C@@H]2[C@@H](O)[C@H](C)O[C@@H](Oc3ccc(O)cc3[C@@H]3CC(=O)c4c(O)cc(O)cc4O3)[C@@H]2OC(C)=O)[C@H](O)[C@@H](O)[C@@H]1OC(C)=O |
| 32 µg/mL (≈ 44.3 µM) | 32 µg/mL (≈ 44.3 µM) | 64 µg/mL (≈ 88.6 µM) | 128 µg/mL (≈ 177 µM) | CC(=O)OC[C@H]1O[C@@H](O[C@@H]2[C@@H](O)[C@H](C)O[C@@H](Oc3ccc(O)cc3[C@@H]3CC(=O)c4c(O)cc(O)cc4O3)[C@@H]2OC(C)=O)[C@H](O)[C@@H](OC(C)=O)[C@@H]1O |
| 32 µg/mL (≈ 53.6 µM) | 32 µg/mL (≈ 53.6 µM) | 64 µg/mL (≈ 107 µM) | 128 µg/mL (≈ 215 µM) | C[C@@H]1O[C@@H](Oc2ccc(O)cc2[C@@H]2CC(=O)c3c(O)cc(O)cc3O2)[C@H](O)[C@H](O[C@@H]2O[C@H](CO)[C@@H](O)[C@H](O)[C@H]2O)[C@H]1O |
| 32 µg/mL (≈ 47 µM) | 32 µg/mL (≈ 47 µM) | 64 µg/mL (≈ 94 µM) | 128 µg/mL (≈ 188 µM) | CC(=O)OC[C@H]1O[C@@H](O[C@@H]2[C@@H](O)[C@H](C)O[C@@H](Oc3ccc(O)cc3[C@@H]3CC(=O)c4c(O)cc(O)cc4O3)[C@@H]2OC(C)=O)[C@H](O)[C@@H](O)[C@@H]1O |
| 32 µg/mL (≈ 50.1 µM) | 32 µg/mL (≈ 50.1 µM) | 64 µg/mL (≈ 100 µM) | 128 µg/mL (≈ 200 µM) | CC(=O)O[C@H]1[C@H](Oc2ccc(O)cc2[C@@H]2CC(=O)c3c(O)cc(O)cc3O2)O[C@@H](C)[C@H](O)[C@H]1O[C@@H]1O[C@H](CO)[C@@H](O)[C@H](O)[C@H]1O |
